Experimental data: ChEMBL document CHEMBL1926502, “The discovery of UK-369003, a novel PDE5 inhibitor with the potential for oral bioavailability and dose-proportional pharmacokinetics” (Bioorg Med Chem, 2012)
Converted amounts (≈) assume the structure as drawn.

Assays:
Caco-2 = assay: Efflux ratio of apparent permeability from apical to basolateral to basolateral to apical side of human Caco2 cells; assay type: ADME, cell-based
Procedure, shortened: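 Caco-2 cell monolayers; flux measured in both directions, and the efflux ratio is taken as apical→basolateral flux divided by basolateral→apical flux.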

[1] = target: cGMP-specific 3',5'-cyclic phosphodiesterase (Homo sapiens, UniProt O76074); assay: Inhibition of human PDE5 isolated from corpus cavernosum after 30 to 60 mins by scintillation counting method
[2] = Half life in human liver microsomes; assay type: ADME, Microsome
Homo sapiens [3] = species on record: Homo sapiens; assay: Selectivity ratio of IC50 for PDE6 to IC50 for human PDE5
Procedure, shortened: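 PDE5 was prepared from human corpus cavernosum and cone PDE6 from dog retina (anion-exchange fraction). IC50s came from concentration–response curves in a scintillation proximity assay with [3H]/unlabelled cGMP (1:3) at about 1/3 Km, so IC50 = Ki. Buffer was 20 mM Tris-HCl pH 7.4, 5 mM MgCl2, 1 mg/mL BSA; 30–60 min at 30 °C, <30% turnover. Ratio = PDE6 IC50/PDE5 IC50.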

[4] = Lipophilicity, log D of the compound at pH 7.4; assay type: physicochemical; details: buffer
[5] = Apparent permeability from apical to basolateral side of human Caco2 cells at 25 uM; assay type: ADME, cell-based; details: Caco-2
[6] = Volume of distribution in dog at 0.5 mg/kg, iv and 1 mg/kg, po; assay type: ADME, organism-based, Canis lupus familiaris; details: in vivo
[7] = Clearance in dog at 0.5 mg/kg, iv; assay type: ADME, organism-based, Canis lupus familiaris; parameters: dose 0.5 mg/kg, route intravenous; details: in vivo
[8] = Elimination half life in dog at 0.5 mg/kg, iv and 1 mg/kg, po; assay type: ADME, organism-based, Canis lupus familiaris; details: in vivo, read-out: beta t1/2 (converted)
[9] = Oral bioavailability in dog at 1 mg/kg; assay type: ADME, organism-based, Canis lupus familiaris; details: in vivo
[10] = Elimination half life in human at 0.43 mg/kg, iv; assay type: ADME, organism-based; parameters: dose 0.43 mg/kg, route intravenous; details: in vivo, read-out: beta t1/2 (converted)
[11] = Tmax in human at 1.43 mg/kg, po; assay type: ADME, organism-based; parameters: dose 1.43 mg/kg, route oral; details: in vivo
[12] = Volume of distribution in rat at 1 mg/kg, iv and 2 mg/kg, po; assay type: ADME, organism-based; details: in vivo
[13] = Aqueous solubility of the compound at pH 6.7; assay type: physicochemical; details: buffer
Homo sapiens [14] = assay: Oral bioavailability in human at 1.43 mg/kg; assay type: ADME, organism-based; details: in vivo
[15] = Elimination half life in rat at 1 mg/kg, iv and 2 mg/kg, po; assay type: ADME, organism-based; details: in vivo, read-out: beta t1/2 (converted)
[16] = Clearance in rat at 1 mg/kg, iv; assay type: ADME, organism-based; parameters: dose 1 mg/kg, route intravenous; details: in vivo
Homo sapiens [17] = assay: AUC in human at 1.43 mg/kg, po; assay type: ADME, organism-based, Plasma; parameters: dose 1.43 mg/kg, route oral; details: in vivo
Procedure, shortened: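 Human pharmacokinetic study. The oral arm was given at 1.43 mg/kg, and a separate intravenous arm at 0.43 mg/kg. AUC (ng h/ml) was derived from the oral dosing, alongside Cmax, Tmax and oral bioavailability.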

[18] = Volume of distribution in human at 0.43 mg/kg, iv; assay type: ADME, organism-based; parameters: dose 0.43 mg/kg, route intravenous; details: in vivo
[19] = Oral bioavailability in rat at 2 mg/kg; assay type: ADME, organism-based; details: in vivo
[20] = Cmax in human at 1.43 mg/kg, po; assay type: ADME, organism-based; parameters: dose 1.43 mg/kg, route oral; details: in vivo
[21] = Aqueous solubility of the compound in 0.2 M lactate buffer at pH 4.3; assay type: physicochemical

IC50 [1]	Ratio IC50 (Homo sapiens [3])	SMILES	other results
1.53 nM	306	CCc1c2nc(-c3cc(S(=O)(=O)N4CCN(CC)CC4)cnc3OCCOC)[nH]c(=O)c2nn1CCOC	Ratio (Caco-2): 4.2; half-life [2]: 70 min; logD [4]: 1.4; Papp A→B at 25 µM [5]: 9 ×10⁻⁶ cm/s
1.27 nM	210	CCc1c2nc(-c3cc(S(=O)(=O)N4CCN(CC)CC4)cnc3OCCOC)[nH]c(=O)c2nn1CCN1CCOCC1	Ratio (Caco-2): 8; half-life [2]: 48 min; logD [4]: 1.1; Papp A→B at 25 µM [5]: 2.8 ×10⁻⁶ cm/s
1.96 nM		CCN1CCN(S(=O)(=O)c2cnc(OCCOC)c(-c3nc4c5n(nc4c(=O)[nH]3)CCCC5C)c2)CC1 (single isomer, unassigned; (-)) [listing 1 of 2 here]	Ratio (Caco-2): 1.5; Vd [6]: 2.6 L/kg; clearance [7]: 20 mL/min/kg; half-life [8]: 90 min; half-life [2]: 11.2 min; bioavailability [9]: 18%; logD [4]: 1.6; Papp A→B at 25 µM [5]: 24 ×10⁻⁶ cm/s
0.69 nM	51	CCCOc1ncc(S(=O)(=O)N2CCN(CC)CC2)cc1-c1nc2c(CC)n(CCOC)nc2c(=O)[nH]1	
2.76 nM		CCN1CCN(S(=O)(=O)c2cnc(OCCOC)c(-c3nc4c5n(nc4c(=O)[nH]3)CCCC5C)c2)CC1 (single isomer, unassigned; (+)) [listing 1 of 2 here]	
2.47 nM	55	CCCOc1ncc(S(=O)(=O)N2CCN(CC)CC2)cc1-c1nc2c3n(nc2c(=O)[nH]1)CCCC3	
3.7 nM		CCOc1ncc(S(=O)(=O)N2CCN(CC)CC2)cc1-c1nc2c3n(nc2c(=O)[nH]1)CCCC3C (single isomer, unassigned; (-)) [listing 1 of 2 here]	
1.83 nM	170	CCCn1nc2c(=O)[nH]c(-c3cc(S(=O)(=O)N4CCN(CC)CC4)cnc3OCCOC)nc2c1CC	
0.74 nM	184	CCCCOc1ncc(S(=O)(=O)N2CCN(CC)CC2)cc1-c1nc2c(CC)n(C3CCN(C)CC3)nc2c(=O)[nH]1	
	842	CCCOc1ccc(S(=O)(=O)N2CCN(CC)CC2)cc1-c1nc2c(CC)n(Cc3ccccn3)nc2c(=O)[nH]1	
1.36 nM	354	CCc1c2nc(-c3cc(S(=O)(=O)N4CCN(CC)CC4)cnc3OCCOC)[nH]c(=O)c2nn1C(C)C	
1 nM	171	CCCCOc1ncc(S(=O)(=O)N2CCN(CC)CC2)cc1-c1nc2c(CC)n(CCN(C)C)nc2c(=O)[nH]1	Ratio (Caco-2): 7; logD [4]: 3; Papp A→B at 25 µM [5]: 2.8 ×10⁻⁶ cm/s
	125	CCOc1ncc(S(=O)(=O)N2CCN(CC)CC2)cc1-c1nc2c3n(nc2c(=O)[nH]1)CCCC3C (single isomer, unassigned; (+)) [listing 1 of 2 here]	
2.44 nM	404	CCc1c2nc(-c3cc(S(=O)(=O)N4CCN(CC)CC4)cnc3OCC(C)C)[nH]c(=O)c2nn1CCCN(C)C	
1.76 nM	219	CCc1c2nc(-c3cc(S(=O)(=O)N4CCN(CC)CC4)cnc3OCCOC)[nH]c(=O)c2nn1C1CCC1	
10.8 nM	70	CCOc1ncc(S(=O)(=O)N2CCN(CC)CC2)cc1-c1nc2c3n(nc2c(=O)[nH]1)CCCC3	
1.04 nM	331	CCc1c2nc(-c3cc(S(=O)(=O)N4CCN(CC)CC4)cnc3OCCOC)[nH]c(=O)c2nn1CC(C)C	Ratio (Caco-2): 2.5; half-life [2]: 11 min; logD [4]: 2.8; Papp A→B at 25 µM [5]: 24 ×10⁻⁶ cm/s
	55	CCOc1ncc(S(=O)(=O)N2CCN(CC)CC2)cc1-c1nc2c3n(nc2c(=O)[nH]1)CCCC3C (single isomer, unassigned; (-)) [listing 2 of 2 here]	

IC50 [1]	Ratio IC50 (Homo sapiens [3])	SMILES	other results
1.01 nM	189	CCc1c2nc(-c3cc(S(=O)(=O)N4CCN(CC)CC4)cnc3OCCOC)[nH]c(=O)c2nn1CC1CC1	
0.78 nM	209	CCCCOc1ncc(S(=O)(=O)N2CCN(CC)CC2)cc1-c1nc2c(CC)n(C3CN(C)C3)nc2c(=O)[nH]1	Ratio (Caco-2): 4; half-life [2]: 74 min; logD [4]: 2.8; Papp A→B at 25 µM [5]: 6 ×10⁻⁶ cm/s
1.66 nM	241	CCc1c2nc(-c3cc(S(=O)(=O)N4CCN(CC)CC4)cnc3OCCOC)[nH]c(=O)c2nn1C1CCOCC1	
1.23 nM		CCOc1ncc(S(=O)(=O)N2CCN(CC)CC2)cc1-c1nc2c(CC)n(CCOC)nc2c(=O)[nH]1	Vd [6]: 2.8 L/kg; clearance [7]: 16 mL/min/kg; half-life [10]: 156 min; Tmax [11]: 60 min; half-life [8]: 126 min; Vd [12]: 2.2 L/kg; half-life [2]: 28 min; solubility [13]: 100 mg/mL (≈ 192 mM); F (Homo sapiens [14]): 34%; bioavailability [9]: 55%; half-life [15]: 57 min; clearance [16]: 26.6 mL/min/kg; AUC (Homo sapiens [17]): 95.2 ng·h/mL; Vd [18]: 2.8 L/kg; logD [4]: 2.1; Papp A→B at 25 µM [5]: 16 ×10⁻⁶ cm/s; bioavailability [19]: 61%; Cmax [20]: 205 ng/mL; solubility [21]: > 14 mg/mL
0.69 nM	204	CCc1c2nc(-c3cc(S(=O)(=O)N4CCN(CC)CC4)cnc3OCC(C)C)[nH]c(=O)c2nn1CCOC	Ratio (Caco-2): 1.1; half-life [2]: 7 min; logD [4]: 2.9; Papp A→B at 25 µM [5]: 40 ×10⁻⁶ cm/s
	149	CCN1CCN(S(=O)(=O)c2cnc(OCCOC)c(-c3nc4c5n(nc4c(=O)[nH]3)CCCC5C)c2)CC1 (single isomer, unassigned; (+)) [listing 2 of 2 here]	
2.89 nM	237	CCc1c2nc(-c3cc(S(=O)(=O)N4CCN(C)CC4)cnc3OCCOC)[nH]c(=O)c2nn1CC(C)C	Ratio (Caco-2): 2.2; half-life [2]: 28 min; logD [4]: 2.3; Papp A→B at 25 µM [5]: 19 ×10⁻⁶ cm/s
	490	CCN1CCN(S(=O)(=O)c2cnc(OCCOC)c(-c3nc4c5n(nc4c(=O)[nH]3)CCCC5C)c2)CC1 (single isomer, unassigned; (-)) [listing 2 of 2 here]	
0.86 nM	184	CCOc1ncc(S(=O)(=O)N2CCN(CC)CC2)cc1-c1nc2c(CC)n(CCN3CCOCC3)nc2c(=O)[nH]1	Ratio (Caco-2): 11.2; half-life [2]: 18 min; logD [4]: 1.6; Papp A→B at 25 µM [5]: 2.5 ×10⁻⁶ cm/s
0.26 nM	153	CCc1c2nc(-c3cc(S(=O)(=O)N4CCN(CC)CC4)cnc3OCC3CC3)[nH]c(=O)c2nn1CCN1CCOCC1	
0.75 nM	309	CCc1c2nc(-c3cc(S(=O)(=O)N4CCN(CC)CC4)cnc3OCc3ccccn3)[nH]c(=O)c2nn1CCOC	
15.8 nM	28	CCOc1ncc(S(=O)(=O)N2CCN(CC)CC2)cc1-c1nc2c(CC)n(C3CNC3)nc2c(=O)[nH]1	
8.2 nM	52	CCOc1ncc(S(=O)(=O)N2CCN(CC)CC2)cc1-c1nc2c(CC)n(C3CN(C)C3)nc2c(=O)[nH]1	
0.31 nM	100	CCCCOc1ncc(S(=O)(=O)N2CCN(CC)CC2)cc1-c1nc2c(CC)n(C3CCN(S(C)(=O)=O)CC3)nc2c(=O)[nH]1	
8.5 nM	392	CCN1CCN(S(=O)(=O)c2cnc(OCCOC)c(-c3nc4c5n(nc4c(=O)[nH]3)CCCC5)c2)CC1	
3.35 nM		CCOc1ncc(S(=O)(=O)N2CCN(CC)CC2)cc1-c1nc2c3n(nc2c(=O)[nH]1)CCCC3C (single isomer, unassigned; (+)) [listing 2 of 2 here]	
4.35 nM	165	CCCn1nc2c(=O)[nH]c(-c3cc(S(=O)(=O)N4CCN(C)CC4)cnc3OCCOC)nc2c1CC	
